The results in this text go back to ChEMBL document CHEMBL2086251, “Arylazolyl(azinyl)thioacetanilides. Part 10: design, synthesis and biological evaluation of novel substituted imidazopyridinylthioacetanilides as potent HIV-1 inhibitors” (Bioorg Med Chem, 2012).

Some results are limits rather than exact numbers.

Data set [1] relates to Human immunodeficiency virus 1. Put plainly: Antiviral activity against HIV-1 RES056 harboring RT K103N/Y181C mutant gene infected human MT4 cells assessed as inhibition in viral syncytium formation by MTT assay. It counts as functional, organism-based. The note with it: Human immunodeficiency virus 1, RES056, MT4. In a few lines: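 MT-4 cells infected with double-mutant RT (K103N/Y181C) HIV-1 RES056; compounds added as serial fivefold dilutions in triplicate wells with mock-infected parallels. Cells at 6 × 10⁵ cells/mL. Viability read by MTT after five days at 540 and 690 nm, median OD of three wells. EC50 is the concentration inhibiting virus-induced syncytium formation by 50%.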
In general terms: Formazan colour is commonly taken as a measure of viable cells.

Data set [2] deals with Human immunodeficiency virus 1. In words: Antiviral activity against HIV-1 3B infected human MT4 cells assessed as inhibition in viral syncytium formation by MTT assay. It counts as functional, organism-based. The settings on record: Human immunodeficiency virus 1, 3B. In a few lines: (§1)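 MT-4 cells (6 × 10⁵ cells/mL) infected with HIV-1 IIIB or HIV-2 ROD stock at 100–300 CCID50, with serial fivefold compound dilutions in triplicate wells. After 5 days, viability was read by MTT reduction at 540 and 690 nm, using the median OD of three wells. EC50 is the concentration giving 50% inhibition of virus-induced syncytium formation.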

The test system of data set [3] is Human immunodeficiency virus 2. Put plainly: Antiviral activity against HIV-2 ROD infected human MT4 cells assessed as inhibition in viral syncytium formation by MTT assay. It counts as functional, organism-based. The note with it: Human immunodeficiency virus 2, ISOLATE ROD. In short, it runs like this: as §1
Data set [4] is described as follows: Cytotoxicity against mock-infected human MT4 cells by MTT assay. Type of data set: cell-based. In short, it runs like this:
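Mock-infected MT-4 cells (6 × 10⁵ cells/mL) were run in parallel with the infected wells, with serial fivefold compound dilutions in triplicate. After 5 days, viability was read by MTT at 540 and 690 nm, using the median OD of three wells. CC50 is the concentration that reduces OD540 of mock-infected controls by 50%.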

In data set [5] the target is Human immunodeficiency virus type 1 reverse transcriptase (Human immunodeficiency virus 1, UniProt Q72547). Put plainly: Inhibition of recombinant HIV-1 RT assessed as inhibition of biotin-dUTP incorporation by colorimetric analysis. In short, it runs like this:
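Highly purified recombinant HIV-1 RT was used with a […] homopolymer template primer. Nucleotides were linked to a microtiter plate, and incorporated biotin-dUTP was detected colorimetrically. IC50 is the concentration inhibiting biotin-dUTP incorporation by 50%.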

The nature of data set [6]: Selectivity index, ratio of CC50 for human MT4 cells to EC50 for HIV-1 3B. The note with it: read-out: Ratio CC50/EC50. It counts as toxicity, cell-based. In short, it runs like this: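 SI is the ratio CC50/EC50, both taken from parallel 5-day MTT assays in MT-4 cells. CC50 comes from mock-infected cells and EC50 from HIV-1 IIIB-infected cells.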

A word on the EC50: it is the concentration giving half of the maximal effect. As usually defined, the CC50 is the concentration at which the toxic effect on the cells reaches its halfway point. The low end stands for harm at low concentration, the high end for better tolerance by the cells. One may read the IC50 as the concentration needed to halve the response being measured. Take `Cc1cc(C)c(-n2c(SCC(=O)Nc3ccc(S(N)(=O)=O)cc3Br)nc3cnccc32)c(C)c1`: the 50% effective concentration (EC50) is over 9.7 µM in data set [1], 0.21 µM in data set [2] and over 9.7 µM in data set [3]. Further, in data set [4], the CC50 is 9.7 µM. Further, the half-inhibitory concentration (IC50) in data set [5] was determined as 4.4 µM. The selectivity ratio in data set [6] worked out at 46.

Take `CCOC(=O)c1ccc(NC(=O)CSc2nc3cccnc3n2-c2c(C)cc(C)cc2C)c(Br)c1`: the half-maximal effective concentration (EC50) was over 117 µM in data set [1], 9.9 µM in data set [2] and over 117 µM in data set [3]. The compound further returned a CC50 in data set [4] of 117 µM. Further, in data set [6], the selectivity ratio amounted to 12.
